Target: T1, CYP6A8 (Drosophila melanogaster, UniProt Q27593)
T1 sequence (Q27593 1-506): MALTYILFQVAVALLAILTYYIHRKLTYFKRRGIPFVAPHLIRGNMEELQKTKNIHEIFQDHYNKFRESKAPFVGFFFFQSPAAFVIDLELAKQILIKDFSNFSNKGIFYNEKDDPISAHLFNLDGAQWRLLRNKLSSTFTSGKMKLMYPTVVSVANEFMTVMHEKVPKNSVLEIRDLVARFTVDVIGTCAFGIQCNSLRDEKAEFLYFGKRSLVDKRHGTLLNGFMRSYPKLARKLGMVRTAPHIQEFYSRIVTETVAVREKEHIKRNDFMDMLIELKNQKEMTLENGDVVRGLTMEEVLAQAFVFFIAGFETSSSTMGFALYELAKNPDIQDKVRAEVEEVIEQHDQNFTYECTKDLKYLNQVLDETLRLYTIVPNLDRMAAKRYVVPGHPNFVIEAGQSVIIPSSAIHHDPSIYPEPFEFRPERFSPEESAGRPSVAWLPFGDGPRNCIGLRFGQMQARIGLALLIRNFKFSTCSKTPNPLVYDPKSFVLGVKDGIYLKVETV
Assay: UV-visible spectral binding titration
Method in brief: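 Recombinant C-terminally His6-tagged CYP6A8 was expressed in E. coli from pCW and purified by Ni2+-NTA chromatography. Enzyme was diluted to 1 µM in 100 mM potassium phosphate (pH 7.6) and split between sample and reference cuvettes. Fatty acid was added stepwise and 350–500 nm difference spectra were recorded. Kd was derived by plotting the peak-to-trough absorbance difference against ligand concentration.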

| SMILES | Kd [µM] |
| --- | --- |
| CCCCCCCCCC(=O)O [capric acid] | 144 ± 20 |
| CCCCCCCCCCCC(=O)O [lauric acid] | 28 ± 4 |
| CCCCCCCC(=O)O [octanoic acid] | 713 ± 46 |
